Common to all, as to format: functional, organism-based
Experiment [1] has as its system Plasmodium vivax. Description: Antimalarial activity against Plasmodium vivax infected in human erythrocytes assessed as growth inhibition by microscopic analysis using giemsa staining. In a few lines:
(§1)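 P. vivax field isolates from Papuan patients, leukocyte-depleted on CF11, were placed in McCoy's 5A + 20% AB+ serum at 2% hematocrit. Plates held 11 two-fold drug dilutions, incubated in a candle jar at 37.5°C until >40% of control rings were mature schizonts. Giemsa thick films were read for schizonts (≥5 chromatin dots/200 parasites) relative to control. IC50 used an inhibitory sigmoid Emax model, accepting fits with Emax/E0 within 15%.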

The test system of experiment [2] is Plasmodium falciparum. Description: Antimalarial activity against Plasmodium falciparum at the ring stage infected in human erythrocytes assessed as growth inhibition by microscopic analysis using giemsa staining.
Experiment [3] concerns Plasmodium falciparum. Description: Antimalarial activity against Plasmodium falciparum infected in human erythrocytes assessed as growth inhibition by microscopic analysis using giemsa staining.
For experiment [4], the system named is Plasmodium vivax. Description: Antimalarial activity against Plasmodium vivax trophozoites infected in human erythrocytes assessed as growth inhibition by microscopic analysis using giemsa staining. In a few lines:
as §1

The test system of experiment [5] is Plasmodium falciparum. Description: Antimalarial activity against Plasmodium falciparum trophozoites infected in human erythrocytes assessed as growth inhibition by microscopic analysis using giemsa staining. In a few lines: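 Fresh field isolates from uncomplicated malaria patients in Papua, with leukocytes removed on CF11. Cells were kept at 2% hematocrit in RPMI 1640 + 10% AB+ human serum on predosed plates with 11 two-fold drug dilutions, in a candle jar at 37.5°C for 21–46 h. Harvest was when >40% of control rings reached schizont.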

Experiment [6] concerns Plasmodium vivax. Description: Antimalarial activity against Plasmodium vivax with >50% parasites at ring stage infected in human erythrocytes assessed as growth inhibition after 30 to 50 hrs by microscopic analysis using giemsa staining. In a few lines: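 Post hoc subset of P. vivax isolates with >50% ring stage at enrollment and assay duration of 30–50 h. Culture was in McCoy's 5A + 20% AB+ serum, 2% hematocrit, 11 two-fold drug dilutions, candle jar, 37.5°C.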

The subject of experiment [7] is Plasmodium vivax. Description: Antimalarial activity against Plasmodium vivax at the ring stage infected in human erythrocytes assessed as growth inhibition by microscopic analysis using giemsa staining. Put shortly:
as §1

The structures appear in SMILES notation.

The record followed here is ChEMBL document CHEMBL1671768, “In vitro activity of pyronaridine against multidrug-resistant Plasmodium falciparum and Plasmodium vivax” (Antimicrob Agents Chemother, 2010).

As usually defined, the IC50 is the concentration that gives 50% inhibition.

Consider `CCN(CC)Cc1cc(Nc2ccnc3cc(Cl)ccc23)ccc1O`, for which the IC50 in experiment [1] is 14 nM; in experiment [2], 8.1 nM; in experiment [3] it was 5.7 nM; in experiment [4], 25.2 nM; in experiment [5] it was 12.6 nM; in experiment [6], 12 nM.

With `C[C@H]1[C@H](OC(=O)CCC(=O)O)O[C@@H]2O[C@@]3(C)CC[C@H]4[C@H](C)CC[C@@H]1[C@@]24OO3` [ARTESUNATE], the figures for the half-inhibitory concentration (IC50) in experiment [1], in experiment [3] and in experiment [6] were 1.03 nM, 0.68 nM and 1.27 nM, respectively.

For the compound `CCN(CC)CCCC(C)Nc1ccnc2cc(Cl)ccc12` (stereo not given) [CHLOROQUINE], the IC50 came to 142 nM in experiment [1], 2430 nM in experiment [4] and 49.2 nM in experiment [7].

As for `OC(c1cc(C(F)(F)F)nc2c(C(F)(F)F)cccc12)C1CCCCN1` (stereo not given) [MEFLOQUINE], the concentration for half-maximal inhibition (IC50) in experiment [1] stood at 12.1 nM; in experiment [7] it was 7.9 nM; in experiment [5], 8.5 nM; in experiment [6] it was 8 nM.

For `Clc1ccc2c(N3CCN(CCCN4CCN(c5ccnc6cc(Cl)ccc56)CC4)CC3)ccnc2c1` [PIPERAQUINE], the concentration for half-maximal inhibition (IC50) in experiment [1] was found to be 24.8 nM; in experiment [2] it was 11.8 nM; in experiment [3], 17.1 nM; in experiment [4], 21.7 nM; in experiment [7], 14 nM; in experiment [5], 77.2 nM. Further, the concentration for half-maximal inhibition (IC50) in experiment [6] is 19.6 nM.

Consider `COc1ccc2nc3cc(Cl)ccc3c(Nc3cc(CN4CCCC4)c(O)c(CN4CCCC4)c3)c2n1` [PYRONARIDINE], for which the IC50 in experiment [1] is 2.58 nM; in experiment [2] it was 1.6 nM; in experiment [3], 1.92 nM; in experiment [4], 4.7 nM; in experiment [7], 2.5 nM; in experiment [5], 8 nM. Besides, the half-maximal inhibitory concentration (IC50) in experiment [6] stood at 2.4 nM.
